From PubChem BioAssay
Activity calls are given as the source filed them.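 Rule for the calls, unless noted: active = NADPH fluorescence slope more negative than the mean of all samples by about 3 SD, 99.7% confidence; inactive = the rest.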

Assays:
[1] = inhibitors of TNFa-induced NFkB p65 translocation, primary screen, imaging, HUVEC, MLSMR starter and 10KST1 sets (AID 438;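 active = inhibition above 20% together with a positive visual image hit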;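 note: compound added about 3h40 before a 20 min TNFalpha stimulation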;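 for inhibition: signal is the nuclear over cytoplasmic p65 intensity ratio per well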); conditions: HUVEC TNFa-induced p65 nuclear translocation; cell count: measured here: nuclei count (cytotoxicity indicator), at 2.08 µM; inhibition: at 2 µM, stronger effect = higher value, 0% TNFa-plus-vehicle, 100% no-TNFa wells
[2] = inhibitors of E-selectin induction by TNFa, primary screen, imaging, HUVEC, immunofluorescence, MLSMR starter and 10KST1 sets (AID 487;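 active = visually confirmed hit in the image check and inhibition above 20%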;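 for inhibition: signal is fraction of cell area covered by stained E-selectin grains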;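 for nuclei count: 100% = median nuclei count of all wells on the same plate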); conditions: HUVEC TNFalpha-induced E-selectin immunofluorescence imaging, at 2 µM; inhibition: stronger effect = higher value; nuclei count: measured here: cell number, toxicity
[3] = DUSP6 inhibitors restoring Erk phosphorylation by chemical complementation, primary imaging in DUSP6-transfected HeLa (AID 609;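 active = compounds giving at least 50% inhibition in the cell-based MKP-3 phosphatase rescue imaging test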;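 for inhibition: phospho-Erk level distribution per well compared with pooled transfected vehicle control wells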); conditions: HeLa MKP-3 transfected, phospho-Erk imaging KS statistic, at 10 µM, cells stimulated with TPA for 15 min
[4] = biological target: Dual specificity protein phosphatase 6 (Homo sapiens) (UniProt Q16828); test: as above; conditions: HeLa MKP-3 transfected, phospho-Erk imaging KS statistic; at 10 µM; stronger effect = higher value; cells stimulated with TPA for 15 min
[5] = biological target: Voltage-gated potassium channel subunit beta-2 (Rattus norvegicus) (UniProt P62483); test: KvBeta enzyme negative modulators, primary screen, biochemical, NADPH fluorescence (AID 622;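 active = fluorescence slope higher than the sample average by over 3 SD, cut at about -0.22 in these data, passing the limit was not always enough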;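 note: slope of raw intensity against log time taken from 70 to 1610 s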); conditions: recombinant KvBeta, 4-cyanobenzaldehyde reduction, at 10 µM, stronger effect = higher value
[6] = biological target: Voltage-gated potassium channel subunit beta-2 (Rattus norvegicus) (UniProt P62483); test: KvBeta positive modulators, primary screen, biochemical, NADPH fluorescence (AID 623); conditions: Recombinant KvBeta, NADPH fluorescence decrease slope, 10 min; at 10 µM; stronger effect = lower value;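 note: fluorescence intensity change per second fitted from 20 to 320 s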
[7] = biological target: Alpha-2C adrenergic receptor (Homo sapiens) (UniProt P18825); test: modulators of alpha2C/GIRK thallium flux, primary screen, cell-based, HEK293 alpha2C/GIRK1/2 (AID 624;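 active = fluorescence slope after compound addition differing from the mean of all screened samples at 99.7% confidence, in either direction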;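 note: slope of fluorescence ratio to pre-addition baseline per second over 15 to 24 s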); conditions: thallium flux BTC fluorescence, at 10 µM, actives lie on both sides
[8] = inhibitors of larval lipid processing in zebrafish, primary screen, whole organism, PED6 fluorescence, gall bladder and intestine (AID 686;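 active = a full or partial loss of lipid-probe fluorescence in the fish gall bladder, intestine or both, judged by eye; inactive = no fluorescence loss, or compound toxic to the fish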;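 note: larvae 5 to 7 days old with five fish per well; signal comes from phospholipase A2 cleavage of quenched PED6 carried via bile; overnight exposure to compound and PED6 before scoring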); conditions: Zebrafish larvae PED6 lipid processing, fluorescence scoring; screened at 20 µM (by protocol)
Method in brief: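 Test system – live zebrafish larvae aged 5-7 days, whole organism · Buffer or medium – E3 fish medium · Reagent – quenched phospholipase substrate PED6, 100 nM final, ingested by larvae · Doses – 20 µM single dose · Incubation – overnight compound and PED6 incubation · Technique – visual fluorescence microscopy scoring of gall bladder, gut · Read-out basis – visual per-well fluorescence inhibition score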

[9] = inhibitors of Chlamydomonas gravitaxis, primary screen, whole organism, Chlamydomonas reinhardtii, WT vs cilia-less mutant, absorbance, 96-well (AID 463189;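 active = inhibition at or above 50% relative to wild type and mutant plate controls; inactive = inhibition below 50%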;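 note: 0% = wild type cc124 cells in DMSO and 100% = ciliumless bld1 mutant cells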); conditions: OD600 absorbance, 2 days, at 10 µM, stronger effect = higher value
[10] = measured here: cell density z-score
[11] = measured here: nuclear c-Myc green intensity z-score
[12] = measured here: nuclear pErk red intensity z-score, stronger effect = higher value

Sequence of Alpha-2C adrenergic receptor (Homo sapiens) (P18825 whole entry, looked up): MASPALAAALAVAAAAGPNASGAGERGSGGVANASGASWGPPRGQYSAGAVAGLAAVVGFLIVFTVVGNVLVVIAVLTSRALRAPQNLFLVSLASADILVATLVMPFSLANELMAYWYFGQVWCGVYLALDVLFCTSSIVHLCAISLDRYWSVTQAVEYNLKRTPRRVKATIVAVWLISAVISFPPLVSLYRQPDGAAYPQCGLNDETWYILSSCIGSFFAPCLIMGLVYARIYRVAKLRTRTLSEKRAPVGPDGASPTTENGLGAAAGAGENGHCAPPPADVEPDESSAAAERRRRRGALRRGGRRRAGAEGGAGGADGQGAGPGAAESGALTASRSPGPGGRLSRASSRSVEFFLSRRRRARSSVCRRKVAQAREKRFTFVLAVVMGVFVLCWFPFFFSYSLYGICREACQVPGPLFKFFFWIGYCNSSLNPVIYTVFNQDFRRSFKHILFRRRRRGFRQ
Sequence of Dual specificity protein phosphatase 6 (Homo sapiens) (Q16828 whole entry, looked up): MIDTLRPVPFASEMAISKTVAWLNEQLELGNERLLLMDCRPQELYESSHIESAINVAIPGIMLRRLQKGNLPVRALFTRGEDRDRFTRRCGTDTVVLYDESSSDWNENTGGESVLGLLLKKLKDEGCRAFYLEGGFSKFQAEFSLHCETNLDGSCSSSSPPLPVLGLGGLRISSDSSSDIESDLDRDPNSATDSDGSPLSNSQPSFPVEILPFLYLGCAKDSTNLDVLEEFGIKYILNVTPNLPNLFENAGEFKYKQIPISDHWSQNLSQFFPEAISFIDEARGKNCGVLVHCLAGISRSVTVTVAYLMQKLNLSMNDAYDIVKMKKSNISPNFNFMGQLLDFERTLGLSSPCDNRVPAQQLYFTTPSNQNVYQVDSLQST
Sequence of Voltage-gated potassium channel subunit beta-2 (Rattus norvegicus) (P62483 whole entry, looked up): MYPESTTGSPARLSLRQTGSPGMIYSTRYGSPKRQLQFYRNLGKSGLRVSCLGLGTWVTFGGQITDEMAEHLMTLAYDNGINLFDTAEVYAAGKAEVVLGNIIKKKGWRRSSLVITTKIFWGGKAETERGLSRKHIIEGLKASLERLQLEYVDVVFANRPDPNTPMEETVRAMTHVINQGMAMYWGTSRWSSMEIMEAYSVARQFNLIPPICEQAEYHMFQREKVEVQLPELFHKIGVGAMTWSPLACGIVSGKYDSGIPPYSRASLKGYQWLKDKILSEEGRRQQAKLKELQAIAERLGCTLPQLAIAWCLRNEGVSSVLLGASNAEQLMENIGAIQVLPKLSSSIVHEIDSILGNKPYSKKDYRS

| SMILES | cell count [1] | inhibition [1] | inhibition [2] | nuclei count [2] [%] | z-score [3, 10] | z-score [3, 11] | z-score [3, 12] | inhibition [4] | fluorescence slope [5] | NADPH fluorescence slope [6] | slope [7] | outcome [8] | inhibition [9] |
| --- | --- | --- | --- | --- | --- | --- | --- | --- | --- | --- | --- | --- | --- |
| c1coc(-c2nnc3sc(Cc4cccs4)nn23)c1 | 593 | -3.5% (inactive) | 60.4% (inactive) | 98.5 | 0.488 | -1.26 | -0.189 | -13.3% (inactive) | -0.5 (inactive) | -4.8e-06 (inactive) | 0.00451 (inactive) | inactive | 5.83% (inactive) |
| COC(=O)c1nn2c(C(F)(F)F)cc(-c3ccc(Br)o3)nc2c1Br | 510 | -7.1% (inactive) | 1.9% (inactive) | 120 | -1.65 | -0.461 | 2.56 | -2.07% (inactive) | -0.442 (inactive) | -6.2e-05 (inactive) | 0.00401 (inactive) | inactive | 8.6% (inactive) |
| CCOC(=O)c1[nH]c2cc3c(cc2c1NC(=O)CN1CCCCC1C)OCO3 (centres undefined) | 588 | -1.8% (inactive) | 46.2% (inactive) | 167 | 0.894 | -1.11 | -0.403 | -10.5% (inactive) | -0.229 (inactive) | -2e-05 (inactive) | 0.00474 (inactive) | inactive | -2.82% (inactive) |
| COc1ccc2c(c1OC)C(=O)N1c3ccccc3C(=O)N(c3ccc(F)cc3)C21 (centres undefined) | 409 | -15.5% (inactive) | -44.4% (inactive) | 103 | -0.0624 | -0.142 | 0.819 | -1.12% (inactive) | -0.305 (inactive) | -2.1e-05 (inactive) | 0.00563 (inactive) | inactive | 6.22% (inactive) |
| CC(C)N1CC=C2C(C#N)=C(N)C(C#N)(C#N)C(c3ccccc3)C2C1 (centres undefined) | 535 | -3.2% (inactive) | -126% (inactive) | 218 | 0.674 | 3.57 | 1.58 | 68.6% (inactive) | -0.366 (inactive) | -2.3e-05 (inactive) | 0.000192 (inactive) | inactive | 11.1% (inactive) |
| O=C(O)CC(C(=O)OCC1CCCO1)N1CCOCC1 (centres undefined) | 526 | -5.8% (inactive) | -141% (inactive) | 145 | 0.582 | -0.928 | -1.26 | 10.5% (inactive) | -0.518 (inactive) | -4.1e-05 (inactive) | 0.00538 (inactive) | inactive | -1.05% (inactive) |
| CCOC(=O)c1[nH]c2cc3c(cc2c1NC(=O)CN1CCc2ccccc2C1)OCO3 | 523 | 0.1% (inactive) | -11.1% (inactive) | 104 | -0.283 | -0.223 | -0.654 | -1.75% (inactive) | -0.248 (inactive) | -1e-07 (inactive) | 0.00381 (inactive) | inactive | 25.5% (inactive) |
| CCn1cc(C(=O)NCc2ccccn2)c(=O)c2cc(F)c(N3CCN(C)CC3)cc21 | 461 | -3.5% (inactive) | -38.2% (inactive) | 185 | -1.96 | 2.4 | 0.403 | -0.624% (inactive) | -0.292 (inactive) | -3e-05 (inactive) | 0.00581 (inactive) | inactive | 6.37% (inactive) |
| CC1(C)Cc2c(C#N)c(NCCc3ccccc3)nc(-c3ccco3)c2CO1 | 585 | -9.7% (inactive) | -33.8% (inactive) | 184 | 0.597 | -1.77 | 0.237 | 22.3% (inactive) | -0.122 (inactive) | 5.1e-06 (inactive) | 0.00499 (inactive) | inactive | 34.4% (inactive) |
| COC(=O)c1ccccc1NC=C1C(=O)OC2(CCCCC2)OC1=O | 343 | -9% (inactive) | 27.4% (inactive) | 86.4 | -1.26 | -1.2 | -0.313 | 1.42% (inactive) | -0.443 (inactive) | -1.9e-05 (inactive) | 0.00691 (inactive) | inactive | 46.5% (inactive) |
| O=C(O)CC(NCc1ccco1)C(=O)OCC1CCCO1 (centres undefined) | 557 | -3.4% (inactive) | -26.1% (inactive) | 134 | 0.185 | -1.18 | -0.884 | 5.26% (inactive) | -0.369 (inactive) | -2.3e-05 (inactive) | 0.00498 (inactive) | inactive | 17.1% (inactive) |
| CCc1ccc2c(c1)C(C)=CC(C)(C)N2 | 622 | -14.1% (inactive) | -3.3% (inactive) | 176 | -1.35 | -0.276 | 0.835 | -13.3% (inactive) | -0.431 (inactive) | -6.9e-05 (inactive) | 0.00542 (inactive) | inactive | 5.82% (inactive) |
| Cc1cc(C)nc(N(C#N)S(=O)(=O)c2ccccc2Cl)n1 | 352 | -11.5% (inactive) | -228% (inactive) | 115 | -0.515 | -1.54 | -0.959 | -2.07% (inactive) | -0.406 (inactive) | -3.7e-06 (inactive) | 0.0071 (inactive) | inactive | -0.932% (inactive) |
